Measurements from ChEMBL document CHEMBL5247671, “Design and Synthesis of Pyrazole-Based Macrocyclic Kinase Inhibitors Targeting BMPR2” (ACS Med Chem Lett, 2023).
Values joined by “and” are separate entries in the source; they are usually repeats but may differ in a detail not shown here. Equal values may be shown once.

How the values were obtained:
[1] = target: BMP-2-inducible protein kinase (Homo sapiens) (UniProt Q9NSY1); assay: Binding affinity to recombinant BMP2K (unknown origin) assessed as change in melting temperature at 10 uM by DSF assay
Method in brief: (§1)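 Differential scanning fluorimetry on an in-house panel of 90 recombinant kinases. Stabilization is read as the shift in melting temperature (ΔTm) relative to ligand-free protein. Staurosporine served as the positive control, and binding was also compared against its ΔTm.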

[2] = target: MAP/microtubule affinity-regulating kinase 3 (Homo sapiens) (UniProt P27448); assay: Binding affinity to recombinant MARK3 (unknown origin) assessed as change in melting temperature at 10 uM by DSF assay; method in brief: as §1
[3] = target: T1, MAP/microtubule affinity-regulating kinase 4 (Homo sapiens) (UniProt Q96L34); assay: Binding affinity to recombinant MARK4 (unknown origin) assessed as change in melting temperature at 10 uM by DSF assay; method in brief: as §1
T1 sequence (whole entry): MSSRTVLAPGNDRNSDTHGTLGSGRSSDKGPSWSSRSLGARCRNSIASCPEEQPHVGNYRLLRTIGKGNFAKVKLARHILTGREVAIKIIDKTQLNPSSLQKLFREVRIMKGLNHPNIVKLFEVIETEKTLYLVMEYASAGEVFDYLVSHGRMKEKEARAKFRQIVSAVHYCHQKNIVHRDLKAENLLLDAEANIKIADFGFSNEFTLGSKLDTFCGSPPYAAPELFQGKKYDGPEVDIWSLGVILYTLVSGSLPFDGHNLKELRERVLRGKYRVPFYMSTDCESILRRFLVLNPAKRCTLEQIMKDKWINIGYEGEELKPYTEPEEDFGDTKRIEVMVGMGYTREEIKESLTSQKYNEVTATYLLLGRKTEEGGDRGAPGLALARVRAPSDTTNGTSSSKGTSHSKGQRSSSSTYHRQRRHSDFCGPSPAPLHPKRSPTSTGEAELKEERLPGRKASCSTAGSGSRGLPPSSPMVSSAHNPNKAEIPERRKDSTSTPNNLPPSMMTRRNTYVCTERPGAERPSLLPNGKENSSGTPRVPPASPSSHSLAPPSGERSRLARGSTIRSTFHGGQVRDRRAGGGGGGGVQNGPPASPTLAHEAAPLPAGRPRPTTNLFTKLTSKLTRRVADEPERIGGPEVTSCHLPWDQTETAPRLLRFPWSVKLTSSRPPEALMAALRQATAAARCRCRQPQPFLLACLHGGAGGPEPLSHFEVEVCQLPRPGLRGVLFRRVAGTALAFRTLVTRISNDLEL

[4] = target: T2, Mitogen-activated protein kinase 15 (Homo sapiens) (UniProt Q8TD08); assay: Binding affinity to recombinant MAPK15 (unknown origin) assessed as change in melting temperature at 10 uM by DSF assay; method in brief: as §1
T2 sequence (whole entry): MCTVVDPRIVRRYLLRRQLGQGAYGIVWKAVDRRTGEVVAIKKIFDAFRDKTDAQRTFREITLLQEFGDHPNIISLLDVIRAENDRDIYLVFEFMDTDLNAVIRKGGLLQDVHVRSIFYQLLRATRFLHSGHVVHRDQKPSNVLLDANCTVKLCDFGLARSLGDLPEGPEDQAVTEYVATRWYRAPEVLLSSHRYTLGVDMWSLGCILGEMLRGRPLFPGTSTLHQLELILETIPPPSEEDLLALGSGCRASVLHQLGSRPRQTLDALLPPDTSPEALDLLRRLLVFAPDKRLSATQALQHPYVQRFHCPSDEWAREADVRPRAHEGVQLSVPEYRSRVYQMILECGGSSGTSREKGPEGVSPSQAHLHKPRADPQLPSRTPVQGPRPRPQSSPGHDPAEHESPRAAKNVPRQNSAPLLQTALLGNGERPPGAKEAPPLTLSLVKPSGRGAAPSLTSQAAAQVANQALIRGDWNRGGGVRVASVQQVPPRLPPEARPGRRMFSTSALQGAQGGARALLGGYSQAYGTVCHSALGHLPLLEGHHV

[5] = target: T3, Tyrosine-protein kinase Mer (Homo sapiens) (UniProt Q12866); assay: Binding affinity to recombinant MERTK (unknown origin) assessed as change in melting temperature at 10 uM by DSF assay; method in brief: as §1
T3 sequence (whole entry): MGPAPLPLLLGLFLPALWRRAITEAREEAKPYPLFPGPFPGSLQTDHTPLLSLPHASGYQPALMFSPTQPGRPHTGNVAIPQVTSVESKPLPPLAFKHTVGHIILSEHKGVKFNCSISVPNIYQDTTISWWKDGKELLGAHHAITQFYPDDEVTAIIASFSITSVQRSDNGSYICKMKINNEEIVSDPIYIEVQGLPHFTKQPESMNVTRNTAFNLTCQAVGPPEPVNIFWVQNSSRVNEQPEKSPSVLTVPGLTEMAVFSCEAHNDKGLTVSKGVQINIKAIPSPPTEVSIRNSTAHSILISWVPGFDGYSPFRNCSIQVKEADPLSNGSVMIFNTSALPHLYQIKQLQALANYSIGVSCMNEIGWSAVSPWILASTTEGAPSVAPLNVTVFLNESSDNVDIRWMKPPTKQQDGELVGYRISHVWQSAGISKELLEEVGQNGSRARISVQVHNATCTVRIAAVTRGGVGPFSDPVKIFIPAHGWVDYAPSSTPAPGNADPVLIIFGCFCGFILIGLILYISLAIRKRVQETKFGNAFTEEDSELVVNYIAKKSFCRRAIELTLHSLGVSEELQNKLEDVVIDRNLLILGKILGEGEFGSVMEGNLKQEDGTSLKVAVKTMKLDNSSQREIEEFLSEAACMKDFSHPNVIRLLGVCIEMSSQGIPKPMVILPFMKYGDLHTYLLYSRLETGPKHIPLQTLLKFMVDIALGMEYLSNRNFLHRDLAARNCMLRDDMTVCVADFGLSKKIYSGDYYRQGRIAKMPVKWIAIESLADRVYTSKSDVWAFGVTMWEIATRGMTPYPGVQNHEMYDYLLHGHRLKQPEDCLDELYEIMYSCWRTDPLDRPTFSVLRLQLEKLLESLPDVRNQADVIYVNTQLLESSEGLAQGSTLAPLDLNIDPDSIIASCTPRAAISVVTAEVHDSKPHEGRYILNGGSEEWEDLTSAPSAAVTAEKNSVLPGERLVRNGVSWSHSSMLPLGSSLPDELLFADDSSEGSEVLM

[6] = target: BMP-2-inducible protein kinase (Homo sapiens) (UniProt Q9NSY1); assay: Inhibition of recombinant BMP2K (unknown origin) at 10 uM by DSF assay relative to staurosporine; method in brief: as §1
[7] = target: Serine/threonine-protein kinase RIO2 (Homo sapiens) (UniProt Q9BVS4); assay: Inhibition of RIOK2 (unknown origin) assessed as residual activity at 1 uM by Kinomescan assay relative to staurosporine
Serine/threonine-protein kinase RIO2 (Homo sapiens), sequence (Q9BVS4 whole entry, looked up): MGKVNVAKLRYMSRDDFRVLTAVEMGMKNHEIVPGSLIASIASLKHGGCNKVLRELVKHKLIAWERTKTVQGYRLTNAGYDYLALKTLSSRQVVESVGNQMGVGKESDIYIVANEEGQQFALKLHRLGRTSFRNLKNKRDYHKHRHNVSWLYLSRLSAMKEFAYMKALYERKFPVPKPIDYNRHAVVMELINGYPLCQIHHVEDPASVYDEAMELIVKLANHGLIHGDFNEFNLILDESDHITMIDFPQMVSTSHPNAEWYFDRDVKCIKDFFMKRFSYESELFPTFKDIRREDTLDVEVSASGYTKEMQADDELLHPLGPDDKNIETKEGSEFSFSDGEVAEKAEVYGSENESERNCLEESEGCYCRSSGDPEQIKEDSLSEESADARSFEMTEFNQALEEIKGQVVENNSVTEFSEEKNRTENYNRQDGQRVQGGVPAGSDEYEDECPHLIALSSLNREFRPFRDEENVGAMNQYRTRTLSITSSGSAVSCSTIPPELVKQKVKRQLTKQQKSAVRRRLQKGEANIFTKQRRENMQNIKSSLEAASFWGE

BMP-2-inducible protein kinase (Homo sapiens), sequence (Q9NSY1 whole entry, looked up): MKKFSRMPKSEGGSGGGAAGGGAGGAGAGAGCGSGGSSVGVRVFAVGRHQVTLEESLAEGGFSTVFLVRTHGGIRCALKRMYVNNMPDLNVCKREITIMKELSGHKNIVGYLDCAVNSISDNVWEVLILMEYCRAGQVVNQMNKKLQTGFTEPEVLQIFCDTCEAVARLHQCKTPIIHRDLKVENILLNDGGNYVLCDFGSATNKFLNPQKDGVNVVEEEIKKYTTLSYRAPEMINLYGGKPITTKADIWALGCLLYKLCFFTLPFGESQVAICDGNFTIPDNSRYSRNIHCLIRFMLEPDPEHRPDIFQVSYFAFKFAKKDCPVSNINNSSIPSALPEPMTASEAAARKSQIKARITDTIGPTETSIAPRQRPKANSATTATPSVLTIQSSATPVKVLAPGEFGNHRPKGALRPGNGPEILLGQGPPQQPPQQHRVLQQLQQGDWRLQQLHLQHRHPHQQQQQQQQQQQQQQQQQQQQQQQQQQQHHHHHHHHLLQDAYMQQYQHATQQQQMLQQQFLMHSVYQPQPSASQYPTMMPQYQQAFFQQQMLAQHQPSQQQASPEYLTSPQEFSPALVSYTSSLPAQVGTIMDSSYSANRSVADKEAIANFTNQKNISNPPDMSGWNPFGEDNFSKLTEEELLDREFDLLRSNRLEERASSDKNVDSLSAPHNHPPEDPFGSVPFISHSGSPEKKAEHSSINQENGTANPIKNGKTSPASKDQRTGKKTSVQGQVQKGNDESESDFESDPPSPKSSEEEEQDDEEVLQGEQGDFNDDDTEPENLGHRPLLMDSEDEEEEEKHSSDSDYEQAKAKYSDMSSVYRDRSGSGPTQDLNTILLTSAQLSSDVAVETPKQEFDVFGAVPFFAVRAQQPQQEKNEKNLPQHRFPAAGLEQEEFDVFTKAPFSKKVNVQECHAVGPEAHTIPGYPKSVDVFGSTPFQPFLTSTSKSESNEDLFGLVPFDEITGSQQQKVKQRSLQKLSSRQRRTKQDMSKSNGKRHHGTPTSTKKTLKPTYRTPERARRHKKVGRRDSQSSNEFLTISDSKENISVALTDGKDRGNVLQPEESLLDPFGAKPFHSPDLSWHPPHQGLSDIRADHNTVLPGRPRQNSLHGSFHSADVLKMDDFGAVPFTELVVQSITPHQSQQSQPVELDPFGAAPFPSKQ
MAP/microtubule affinity-regulating kinase 3 (Homo sapiens), sequence (P27448 whole entry, looked up): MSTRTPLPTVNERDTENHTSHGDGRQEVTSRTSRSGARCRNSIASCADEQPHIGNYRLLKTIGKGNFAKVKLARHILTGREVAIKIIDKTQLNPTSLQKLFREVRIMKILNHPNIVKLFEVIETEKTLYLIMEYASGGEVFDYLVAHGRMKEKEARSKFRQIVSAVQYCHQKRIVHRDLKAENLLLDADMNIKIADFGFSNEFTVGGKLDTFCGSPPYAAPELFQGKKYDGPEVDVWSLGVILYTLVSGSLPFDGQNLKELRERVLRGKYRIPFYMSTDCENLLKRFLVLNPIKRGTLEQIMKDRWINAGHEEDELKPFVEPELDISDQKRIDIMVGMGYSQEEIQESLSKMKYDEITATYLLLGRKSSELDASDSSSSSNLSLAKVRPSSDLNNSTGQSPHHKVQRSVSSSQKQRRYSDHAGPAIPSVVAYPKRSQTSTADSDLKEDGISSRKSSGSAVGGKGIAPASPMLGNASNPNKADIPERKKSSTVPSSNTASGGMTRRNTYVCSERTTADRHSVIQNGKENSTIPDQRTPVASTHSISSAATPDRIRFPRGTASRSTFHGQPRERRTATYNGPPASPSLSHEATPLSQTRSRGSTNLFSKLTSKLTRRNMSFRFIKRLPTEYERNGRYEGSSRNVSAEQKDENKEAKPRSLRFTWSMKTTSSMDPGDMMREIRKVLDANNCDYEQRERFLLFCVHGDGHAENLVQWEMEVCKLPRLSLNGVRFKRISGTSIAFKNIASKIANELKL

ΔTm [1]: 5.8 °C and 5.3 °C
ΔTm [2]: 3.9 °C
ΔTm [3]: 3.8 °C
ΔTm [5]: 3.2 °C
inhibition [6]: 30%
Activity [7]: 27%
SMILES: O=C1NCCc2ccc(cc2)Nc2nccc(n2)Nc2cc1[nH]n2
ΔTm [4]: 3.8 °C
